Measured values collected from several papers.
Protocols differ between the studies behind these lines.
Target: Casein kinase I isoform alpha (CSNK1A1, Homo sapiens, UniProt P48729)

Compound | read-out | method | concentration | remaining binding [%]
Cc1cnn2ncc(-c3ccnc(N(C)C)n3)c2c1 | binding |  | 1 µM | 43
C[C@@H](c1ccc(-n2cnc3c(N)ncnc32)cc1)N1CCc2nn(C)c(Cc3ccccc3)c2C1=O | binding | competition with immobilised ligand | 0.1 µM | 87
CCCCN(CCCC)C(=O)CN1C[C@H](c2cc(OC)c3c(c2)OCO3)[C@@H](C(=O)O)[C@@H]1CC(C)(C)CCC | cell-free assay | competition with immobilised ligand | 1 µM | 98.1
CNC(=O)[C@@H]1CC[C@@H](n2c(-c3ccc4cnccc4c3)nc3ccc(C(=O)NCc4cccc(C(N)=O)c4)cc32)C1 | binding | competition with immobilised ligand | 1 µM | 99
O=C(NCC1CCOCC1)c1n[nH]cc1NC(=O)c1c(F)cccc1F | binding | competition with immobilised ligand | 1 µM | 77
FC(F)(F)Oc1cccc(-c2cnc3ccc(-c4ccncc4)nn23)c1 | cell-free assay | competition with immobilised ligand | 5 µM | 52
CCC(=N\O)/C(C)=C/c1ccc(F)cc1 | cell-free assay | competition with immobilised ligand | 1 µM | 74
CN(C)c1ncc(F)c(-c2cnn3ncccc23)n1 | binding |  | 1 µM | 98
COc1ccc2c(c1)O[C@H](c1ccc(OC)c(OC)c1)C[C@@H]2NC(=O)C1(c2ccc3c(c2)OC(F)(F)O3)CC1 | cell-free assay | competition with immobilised ligand | 1 µM | 82
COc1cnc(Nc2cccc(S(N)(=O)=O)c2)nc1N1CCN(c2ccccc2)C(=O)C1 | binding | competition with immobilised ligand | 1 µM | 93
Cc1cnc(Nc2ccc(C(=O)N3CCC(N4CCCC4)CC3)cc2)nc1-c1cc2ccccc2s1 | binding | competition with immobilised ligand | 1 µM | 60
CC1=C(C#N)C(c2ccc3c(c2)c(NC(=O)c2ccccc2C)nn3C)C(C#N)=C(C)N1 | cell-free assay | competition with immobilised ligand | 1 µM | 70
F[C@@H]1CCN(c2nccc(-c3cnn4ncccc34)n2)C1 | binding |  | 1 µM | 90
O=C(NC[C@@H]1[C@H]2CN(C(=O)OCc3cc(C(F)(F)F)cc(C(F)(F)F)c3)C[C@@H]12)c1ccc2[nH]nnc2c1 | cell-free assay | competition with immobilised ligand | 1 µM | 100
Nc1ncc2c(n1)-c1c([nH]c3ccc(C#CC4CC4)cc13)CCCC2 | binding | competition with immobilised ligand | 1 µM | 93
CC1CCCN1c1nccc(-c2cnn3ncccc23)n1 (stereo not shown) | binding |  | 1 µM | 100
CS(=O)(=O)NCC[C@H](NC(=O)c1cncc2c1cnn2-c1ccc(F)cc1)c1ccnc(S(C)(=O)=O)c1 | cell-free assay | competition with immobilised ligand | 1 µM | 100
N[C@H]1CCN(c2nccc(-c3cnn4ncccc34)n2)C1 | binding |  | 1 µM | 41
O=C(NCCCN1CCOCC1)c1ccc(Nc2nccc(-c3cc4ccccc4s3)n2)cc1 | binding | competition with immobilised ligand | 1 µM | 74
Cn1nc(C(F)(F)F)cc1-c1cnc(N2CCc3cc(S(=O)(=O)Nc4c(F)cc(Cl)cc4F)cc(N4CCCC4=O)c32)nc1 | cell-free assay | competition with immobilised ligand | 1 µM | 86
C[C@H]1CCN(c2nccc(-c3cnn4ncccc34)n2)C1 | binding |  | 1 µM | 47
O=C(c1ccc(Nc2ncc(Cl)c(-c3ccc(Cl)s3)n2)cc1)N1CCC(N2CCCC2)CC1 | binding | competition with immobilised ligand | 1 µM | 97
